Experimental data published in ChEMBL document CHEMBL1268908, “Design, synthesis, radiolabeling, and in vivo evaluation of carbon-11 labeled N-[2-[4-(3-cyanopyridin-2-yl)piperazin-1-yl]ethyl]-3-methoxybenzamide, a potential positron emission tomography tracer for the dopamine D(4) receptors” (J Med Chem, 2010).

Key:
Assay type in all cases: ADME, organism-based, Macaca mulatta
[1] = system: Hippocampus; assay: Biodistribution in rhesus monkey hippocampus at 150.3 MBq, iv after 1.25 mins; settings: in vivo, 75 s
Method in brief: (§1)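 Single male rhesus monkey anesthetized with ketamine 10 mg/kg im, head fixed. Attenuation correction by 20 min 68Ge-68Ga transmission scan. [11C]-tracer in saline (pH 7.4) given iv, specific radioactivity 2.9 TBq/μmol at injection. Dynamic 3D PET emission scan over 90 min in frames of 0.5 to 5 min. MRI T1 images used to define VOIs. Uptake expressed as […].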

[2] = Biodistribution in rhesus monkey entorhinal cortex at 150.3 MBq, iv after 25 mins; settings: in vivo; method in brief: as §1
[3] = Biodistribution in rhesus monkey entorhinal cortex at 150.3 MBq, iv after 23 mins; settings: in vivo; method in brief: as §1
[4] = system: Striatum; assay: Biodistribution in rhesus monkey striatum at 150.3 MBq, iv after 0.75 mins; settings: in vivo, 45 s
[5] = system: Striatum; assay: Biodistribution in rhesus monkey striatum at 150.3 MBq, iv after 13 mins; settings: in vivo
[6] = Biodistribution in rhesus monkey cerebellum at 150.3 MBq, iv after 4.5 mins; settings: in vivo, 0.075 h
Method in brief: (§2)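 Male rhesus monkey under ketamine (10 mg/kg im) with head fixation. After a 20 min 68Ge-68Ga transmission scan, the [11C]-labelled tracer in saline (pH 7.4) was injected iv, at 2.9 TBq/μmol specific radioactivity at injection. A dynamic 3D PET scan followed over 90 min (6×0.5, 7×1, 20×2, 8×5 min frames). Regions were defined on T1-weighted 1.5 T MRI, and uptake is given as %ID/mL.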

[7] = system: Hippocampus; assay: Biodistribution in rhesus monkey hippocampus at 150.3 MBq, iv after 8.5 mins; settings: in vivo
Method in brief: (§3)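 Male rhesus monkey under ketamine 10 mg/kg im, head fixed; 20 min 68Ge-68Ga transmission scan, then 90 min dynamic 3D PET (6×0.5, 7×1, 20×2, 8×5 min frames) after iv [11C]-labelled tracer in saline, specific radioactivity about 2.9 TBq/μmol at injection. Regions defined on T1-weighted MRI; uptake expressed as % injected dose per mL.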

[8] = system: Striatum; assay: Biodistribution in rhesus monkey striatum at 150.3 MBq, iv after 47 mins; settings: in vivo
[9] = system: Striatum; assay: Biodistribution in rhesus monkey striatum at 150.3 MBq, iv after 52.5 mins; settings: in vivo, 0.875 h
[10] = system: Hippocampus; assay: Biodistribution in rhesus monkey hippocampus at 150.3 MBq, iv after 1.75 mins; settings: in vivo, 105 s; method in brief: as §1
[11] = Biodistribution in rhesus monkey cingulate cortex at 150.3 MBq, iv after 21 mins; settings: in vivo, 0.35 h; method in brief: as §2
[12] = Biodistribution in rhesus monkey cerebellum at 150.3 MBq, iv after 31 mins; settings: in vivo; method in brief: as §2
[13] = system: Hippocampus; assay: Biodistribution in rhesus monkey hippocampus at 150.3 MBq, iv after 37 mins; settings: in vivo; method in brief: as §3
[14] = Biodistribution in rhesus monkey retina at 150.3 MBq, iv after 15 mins; settings: in vivo, 0.25 h
[15] = Biodistribution in rhesus monkey cerebellum at 150.3 MBq, iv after 35 mins; settings: in vivo; method in brief: as §2
[16] = system: Striatum; assay: Biodistribution in rhesus monkey striatum at 150.3 MBq, iv after 11 mins; settings: in vivo
[17] = system: Hippocampus; assay: Biodistribution in rhesus monkey hippocampus at 150.3 MBq, iv after 82.5 mins; settings: in vivo, 1.375 h; method in brief: as §3
[18] = Biodistribution in rhesus monkey retina at 150.3 MBq, iv after 13 mins; settings: in vivo
[19] = Biodistribution in rhesus monkey cingulate cortex at 150.3 MBq, iv after 39 mins; settings: in vivo, 0.65 h; method in brief: as §2
[20] = Biodistribution in rhesus monkey retina at 150.3 MBq, iv after 62.5 mins; settings: in vivo
[21] = Biodistribution in rhesus monkey cingulate cortex at 150.3 MBq, iv after 27 mins; settings: in vivo, 0.45 h; method in brief: as §2
[22] = Biodistribution in rhesus monkey occipital lobe at 150.3 MBq, iv after 29 mins; settings: in vivo; method in brief: as §3
[23] = Biodistribution in rhesus monkey cingulate cortex at 150.3 MBq, iv after 11 mins; settings: in vivo; method in brief: as §2
[24] = system: Hippocampus; assay: Biodistribution in rhesus monkey hippocampus at 150.3 MBq, iv after 43 mins; settings: in vivo; method in brief: as §3
[25] = Biodistribution in rhesus monkey cerebellum at 150.3 MBq, iv after 41 mins; settings: in vivo; method in brief: as §2
[26] = system: Hippocampus; assay: Biodistribution in rhesus monkey hippocampus at 150.3 MBq, iv after 77.5 mins; settings: in vivo; method in brief: as §3
[27] = Biodistribution in rhesus monkey cerebellum at 150.3 MBq, iv after 1.25 mins; settings: in vivo, 75 s; method in brief: as §2
[28] = Biodistribution in rhesus monkey occipital lobe at 150.3 MBq, iv after 52.5 mins; settings: in vivo, 0.875 h
[29] = Biodistribution in rhesus monkey cingulate cortex at 150.3 MBq, iv after 37 mins; settings: in vivo; method in brief: as §2

[11CH3]Oc1cccc(C(=O)NCCN2CCN(c3ncccc3C#N)CC2)c1
Drug uptake [1]: 55.94 kBq/ml | Drug uptake [2]: 17.3 kBq/ml | Drug uptake [3]: 16.74 kBq/ml | Drug uptake [4]: 64.38 kBq/ml | Drug uptake [5]: 24.68 kBq/ml | Drug uptake [6]: 34.76 kBq/ml | Drug uptake [7]: 30.9853 kBq/ml | Drug uptake [8]: 10.6 kBq/ml | Drug uptake [9]: 10.06 kBq/ml | Drug uptake [10]: 50.86 kBq/ml | Drug uptake [11]: 17.1 kBq/ml | Drug uptake [12]: 13.26 kBq/ml | Drug uptake [13]: 12.43 kBq/ml | Drug uptake [14]: 50.94 kBq/ml | Drug uptake [15]: 11.95 kBq/ml | Drug uptake [16]: 28.08 kBq/ml | Drug uptake [17]: 8.042 kBq/ml | Drug uptake [18]: 50.22 kBq/ml | Drug uptake [19]: 11.74 kBq/ml | Drug uptake [20]: 54.08 kBq/ml | Drug uptake [21]: 15.6843 kBq/ml | Drug uptake [22]: 13.8 kBq/ml | Drug uptake [23]: 25.93 kBq/ml | Drug uptake [24]: 10.83 kBq/ml | Drug uptake [25]: 10.86 kBq/ml | Drug uptake [26]: 8.119 kBq/ml | Drug uptake [27]: 51.01 kBq/ml | Drug uptake [28]: 9.487 kBq/ml | Drug uptake [29]: 11.95 kBq/ml
